This is an account of results in PMC3501595 (Biochemical pharmacology, 2012).

The target in test [1] is T1, topoisomerase IIα (Homo sapiens, UniProt P11388). Put plainly: kDNA decatenation assay at […] ATP. It is filed as biochemical.
The next test has as its target topoisomerase IIβ (Homo sapiens, UniProt Q02880). Put plainly: cellular ICE assay of covalent enzyme-DNA complexes in K562 cells. In kind it is cell-based.
For another test, the target named is T2, topoisomerase I (Homo sapiens, UniProt P11387).
T2 sequence (P11387 2-765): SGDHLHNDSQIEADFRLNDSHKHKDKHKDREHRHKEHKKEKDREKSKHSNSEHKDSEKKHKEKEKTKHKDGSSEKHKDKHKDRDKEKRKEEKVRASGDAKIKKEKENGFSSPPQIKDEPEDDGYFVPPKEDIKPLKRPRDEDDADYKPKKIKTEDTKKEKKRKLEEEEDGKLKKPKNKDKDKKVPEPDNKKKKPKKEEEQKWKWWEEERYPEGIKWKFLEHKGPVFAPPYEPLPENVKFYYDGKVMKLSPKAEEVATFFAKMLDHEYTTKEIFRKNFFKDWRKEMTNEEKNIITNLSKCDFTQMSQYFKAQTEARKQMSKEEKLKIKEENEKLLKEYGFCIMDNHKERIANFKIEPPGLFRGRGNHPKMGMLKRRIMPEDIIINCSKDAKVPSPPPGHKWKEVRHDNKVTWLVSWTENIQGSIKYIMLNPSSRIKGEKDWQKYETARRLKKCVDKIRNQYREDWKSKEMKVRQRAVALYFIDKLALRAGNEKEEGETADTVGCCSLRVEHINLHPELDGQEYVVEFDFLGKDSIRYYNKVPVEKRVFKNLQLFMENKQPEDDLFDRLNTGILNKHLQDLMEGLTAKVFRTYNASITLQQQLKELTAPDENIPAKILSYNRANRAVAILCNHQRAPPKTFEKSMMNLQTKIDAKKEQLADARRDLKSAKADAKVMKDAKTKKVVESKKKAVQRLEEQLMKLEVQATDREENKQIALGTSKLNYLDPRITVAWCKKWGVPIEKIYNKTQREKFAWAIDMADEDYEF
Put plainly: pBR322 DNA relaxation gel assay. It is filed as biochemical.

Test [2] concerns the target T1, topoisomerase IIα. Put plainly: kDNA decatenation gel assay. It is filed as biochemical. The method in brief: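 Recombinant full-length human topoisomerase IIα. Decatenation: catenated kDNA networks released as individual minicircles in an ATP-dependent reaction, resolved on gel. Cleavage: closed circular pBR322 converted to linear DNA at 37 °C. All components were mixed on ice before the test compound was added. Complexes were trapped with SDS and resolved by ethidium bromide gel electrophoresis.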

In another test the target is T3, yeast topoisomerase II (Saccharomyces cerevisiae, UniProt P06786).
T3 sequence (P06786 1-1428): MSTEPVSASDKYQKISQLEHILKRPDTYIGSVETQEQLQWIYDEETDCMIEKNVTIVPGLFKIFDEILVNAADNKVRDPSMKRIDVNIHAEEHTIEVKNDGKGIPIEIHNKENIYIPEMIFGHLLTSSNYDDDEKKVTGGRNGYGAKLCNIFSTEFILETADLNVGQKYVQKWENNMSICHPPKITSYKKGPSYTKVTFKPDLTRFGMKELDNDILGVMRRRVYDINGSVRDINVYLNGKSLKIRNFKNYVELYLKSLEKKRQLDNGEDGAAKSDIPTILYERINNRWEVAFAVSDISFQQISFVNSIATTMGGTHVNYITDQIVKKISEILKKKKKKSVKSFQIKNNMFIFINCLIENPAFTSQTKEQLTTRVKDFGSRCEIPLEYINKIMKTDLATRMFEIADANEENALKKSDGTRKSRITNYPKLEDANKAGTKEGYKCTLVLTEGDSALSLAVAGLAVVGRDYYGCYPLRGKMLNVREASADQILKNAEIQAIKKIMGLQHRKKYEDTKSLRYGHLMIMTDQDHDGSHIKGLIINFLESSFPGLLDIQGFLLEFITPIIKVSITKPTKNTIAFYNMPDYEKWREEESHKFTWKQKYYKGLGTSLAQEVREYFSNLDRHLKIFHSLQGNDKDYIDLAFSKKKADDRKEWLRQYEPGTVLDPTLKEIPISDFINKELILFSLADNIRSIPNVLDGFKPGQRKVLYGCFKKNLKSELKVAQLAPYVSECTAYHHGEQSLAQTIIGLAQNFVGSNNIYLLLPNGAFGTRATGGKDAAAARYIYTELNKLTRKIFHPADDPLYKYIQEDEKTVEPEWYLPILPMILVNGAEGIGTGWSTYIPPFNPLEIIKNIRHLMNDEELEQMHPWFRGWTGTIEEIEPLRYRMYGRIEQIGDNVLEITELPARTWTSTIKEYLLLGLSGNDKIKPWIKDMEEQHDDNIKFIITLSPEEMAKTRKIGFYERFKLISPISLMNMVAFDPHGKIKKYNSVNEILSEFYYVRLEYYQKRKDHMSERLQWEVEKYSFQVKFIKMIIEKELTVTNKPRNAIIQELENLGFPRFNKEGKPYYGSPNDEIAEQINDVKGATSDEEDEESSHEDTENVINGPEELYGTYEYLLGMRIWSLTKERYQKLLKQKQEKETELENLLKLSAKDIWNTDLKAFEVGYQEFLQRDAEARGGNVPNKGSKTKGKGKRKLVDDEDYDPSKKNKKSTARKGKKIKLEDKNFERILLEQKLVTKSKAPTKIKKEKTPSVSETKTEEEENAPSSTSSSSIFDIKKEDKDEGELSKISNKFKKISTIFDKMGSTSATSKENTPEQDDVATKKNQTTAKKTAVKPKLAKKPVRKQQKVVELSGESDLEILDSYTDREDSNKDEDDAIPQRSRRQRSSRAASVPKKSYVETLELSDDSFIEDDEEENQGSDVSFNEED
Put plainly: ATP/NADH-coupled DNA-independent ATPase assay, purified enzyme. It is filed as biochemical.

One may read the IC50 as the concentration that inhibits the measured activity by half. Lower therefore signals greater potency. Usually Ki stands for a dissociation constant, usually derived from enzyme kinetics or from competition with a known ligand.

Chain of topoisomerase IIβ (Q02880 2-1626): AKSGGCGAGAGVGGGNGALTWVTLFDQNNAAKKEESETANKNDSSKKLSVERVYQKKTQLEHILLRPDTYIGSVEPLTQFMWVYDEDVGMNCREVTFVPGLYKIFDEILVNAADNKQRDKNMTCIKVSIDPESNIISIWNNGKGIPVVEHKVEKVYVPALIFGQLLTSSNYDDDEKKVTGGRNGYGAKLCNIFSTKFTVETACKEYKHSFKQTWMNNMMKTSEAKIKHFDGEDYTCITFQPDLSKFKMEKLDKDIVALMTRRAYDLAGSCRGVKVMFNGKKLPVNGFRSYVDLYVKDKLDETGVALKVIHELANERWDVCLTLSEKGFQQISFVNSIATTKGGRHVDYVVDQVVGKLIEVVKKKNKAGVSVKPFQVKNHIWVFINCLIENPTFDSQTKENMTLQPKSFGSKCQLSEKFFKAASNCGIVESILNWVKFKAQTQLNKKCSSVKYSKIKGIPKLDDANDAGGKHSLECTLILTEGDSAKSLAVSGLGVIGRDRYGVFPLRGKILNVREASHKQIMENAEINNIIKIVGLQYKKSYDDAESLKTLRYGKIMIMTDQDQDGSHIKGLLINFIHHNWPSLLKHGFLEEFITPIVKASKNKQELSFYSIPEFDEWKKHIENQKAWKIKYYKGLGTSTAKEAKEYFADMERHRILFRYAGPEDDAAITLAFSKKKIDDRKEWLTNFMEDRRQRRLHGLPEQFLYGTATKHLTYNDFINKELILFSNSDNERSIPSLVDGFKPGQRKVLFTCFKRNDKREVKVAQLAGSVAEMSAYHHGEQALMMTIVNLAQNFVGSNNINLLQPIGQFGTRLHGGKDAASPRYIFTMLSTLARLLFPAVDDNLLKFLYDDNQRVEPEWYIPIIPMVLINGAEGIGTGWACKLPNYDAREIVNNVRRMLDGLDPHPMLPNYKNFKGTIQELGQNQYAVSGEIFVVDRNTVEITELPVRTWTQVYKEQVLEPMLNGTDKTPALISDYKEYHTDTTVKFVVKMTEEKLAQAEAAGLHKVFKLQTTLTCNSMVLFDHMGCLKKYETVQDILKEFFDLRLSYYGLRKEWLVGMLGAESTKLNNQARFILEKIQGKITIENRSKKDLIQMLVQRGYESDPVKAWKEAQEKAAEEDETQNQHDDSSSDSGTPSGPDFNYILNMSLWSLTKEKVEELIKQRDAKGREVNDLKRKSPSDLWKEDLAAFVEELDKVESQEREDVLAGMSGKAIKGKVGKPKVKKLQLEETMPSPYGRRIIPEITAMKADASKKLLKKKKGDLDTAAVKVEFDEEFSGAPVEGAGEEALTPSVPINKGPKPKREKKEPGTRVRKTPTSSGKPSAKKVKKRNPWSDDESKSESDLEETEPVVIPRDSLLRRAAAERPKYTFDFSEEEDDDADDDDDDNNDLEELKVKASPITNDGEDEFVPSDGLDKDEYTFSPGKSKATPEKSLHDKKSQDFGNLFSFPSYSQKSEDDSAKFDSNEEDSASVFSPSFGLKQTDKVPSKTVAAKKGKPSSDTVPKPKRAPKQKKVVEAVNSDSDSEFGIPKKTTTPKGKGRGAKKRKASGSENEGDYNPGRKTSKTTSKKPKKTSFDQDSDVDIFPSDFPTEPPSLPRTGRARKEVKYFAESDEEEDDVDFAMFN
T1 sequence (P11388 whole entry): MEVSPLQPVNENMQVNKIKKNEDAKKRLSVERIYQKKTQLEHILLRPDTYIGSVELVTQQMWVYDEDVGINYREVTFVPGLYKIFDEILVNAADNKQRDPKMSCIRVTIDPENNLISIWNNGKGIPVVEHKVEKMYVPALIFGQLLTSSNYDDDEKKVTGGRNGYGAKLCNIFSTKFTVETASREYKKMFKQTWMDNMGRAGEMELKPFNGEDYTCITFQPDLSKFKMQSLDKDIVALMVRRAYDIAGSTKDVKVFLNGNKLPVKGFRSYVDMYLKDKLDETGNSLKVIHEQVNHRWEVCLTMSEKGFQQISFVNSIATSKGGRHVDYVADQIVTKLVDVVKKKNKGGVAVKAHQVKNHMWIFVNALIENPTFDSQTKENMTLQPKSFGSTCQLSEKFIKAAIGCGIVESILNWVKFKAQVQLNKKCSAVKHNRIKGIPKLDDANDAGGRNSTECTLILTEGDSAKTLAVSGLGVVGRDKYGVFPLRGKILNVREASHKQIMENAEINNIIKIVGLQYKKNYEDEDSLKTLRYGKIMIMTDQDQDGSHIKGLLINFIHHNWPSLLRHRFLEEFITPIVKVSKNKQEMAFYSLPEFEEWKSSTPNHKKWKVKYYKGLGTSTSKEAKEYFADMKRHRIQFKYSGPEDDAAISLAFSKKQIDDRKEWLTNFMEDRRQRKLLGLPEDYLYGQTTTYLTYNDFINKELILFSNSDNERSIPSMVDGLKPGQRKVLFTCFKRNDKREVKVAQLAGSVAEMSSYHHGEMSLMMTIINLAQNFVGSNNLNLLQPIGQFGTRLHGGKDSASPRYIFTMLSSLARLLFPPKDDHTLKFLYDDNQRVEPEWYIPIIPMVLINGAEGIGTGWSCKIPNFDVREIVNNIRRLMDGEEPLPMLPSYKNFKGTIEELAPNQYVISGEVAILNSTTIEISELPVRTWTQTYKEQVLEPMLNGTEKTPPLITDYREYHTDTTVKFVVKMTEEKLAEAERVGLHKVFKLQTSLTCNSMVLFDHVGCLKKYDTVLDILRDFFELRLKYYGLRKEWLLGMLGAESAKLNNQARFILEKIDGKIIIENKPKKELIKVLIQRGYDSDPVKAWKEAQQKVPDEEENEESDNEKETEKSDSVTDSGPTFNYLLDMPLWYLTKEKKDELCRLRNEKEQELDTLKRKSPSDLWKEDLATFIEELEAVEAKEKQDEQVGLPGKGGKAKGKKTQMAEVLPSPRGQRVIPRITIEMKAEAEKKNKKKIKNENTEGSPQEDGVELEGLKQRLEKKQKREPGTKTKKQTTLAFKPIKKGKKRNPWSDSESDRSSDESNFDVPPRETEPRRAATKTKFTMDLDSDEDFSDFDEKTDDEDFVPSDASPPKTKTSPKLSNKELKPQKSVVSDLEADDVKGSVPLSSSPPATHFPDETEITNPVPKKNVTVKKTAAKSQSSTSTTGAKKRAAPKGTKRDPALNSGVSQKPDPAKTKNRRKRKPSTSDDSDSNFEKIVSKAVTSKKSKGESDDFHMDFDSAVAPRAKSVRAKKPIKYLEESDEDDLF

On topoisomerase IIα [1], `Nc1ncnc2c1ncn2[C@@H]1O[C@H](COP(=O)(O)OP(=O)(O)NP(=O)(O)O)[C@@H](O)[C@H]1O` [AMP-PNP] showed an IC50 of 2 ± 0.4 µM.
`CN1CCN(c2ccc3nc(-c4c(N)c5c(F)cccc5[nH]c4=O)[nH]c3c2)CC1` [dovitinib]: the “cellular ICE assay of covalent enzyme-DNA complexes in K562 cells” value on topoisomerase IIβ is “Both dovitinib and etoposide also induced concentration dependent increases in the amount of the topoisomerase IIβ-covalent complex”. For the same molecule, the results for the IC50 against topoisomerase I and on topoisomerase IIα [2] were 6.2 ± 1.7 µM and 13 ± 4 µM, respectively. The Ki on yeast topoisomerase II was 2.4 ± 1.5 µM.
For `COc1cc([C@@H]2c3cc4c(cc3[C@@H](O[C@@H]3O[C@@H]5CO[C@@H](C)O[C@H]5[C@H](O)[C@H]3O)[C@H]3COC(=O)[C@H]23)OCO4)cc(OC)c1O` [etoposide, reference compound], the “cellular ICE assay of covalent enzyme-DNA complexes in K562 cells” value at topoisomerase IIβ is “Both dovitinib and etoposide also induced concentration dependent increases in the amount of the topoisomerase IIβ-covalent complex”.
